From ChEMBL document CHEMBL2163301, “Substrates for efficient fluorometric screening employing the NAD-dependent sirtuin 5 lysine deacylase (KDAC) enzyme” (J Med Chem, 2012)

molecular target: NAD-dependent protein deacylase sirtuin-5, mitochondrial (Homo sapiens, UniProt Q9NXA8); assay: Inhibition of SIRT5
Summary of the method: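 Recombinant SIRT5 at 50 ng/well (~30 nM, 50 μL) with succinyllysine AMC substrate and NAD in Tris-Cl pH 8.0/BSA buffer. Inhibitor dilutions were prepared in assay buffer from DMSO stocks. IC50 from nonlinear regression of dose–response, two assays in duplicate.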

NAD-dependent protein deacylase sirtuin-5, mitochondrial, sequence (Q9NXA8 whole entry): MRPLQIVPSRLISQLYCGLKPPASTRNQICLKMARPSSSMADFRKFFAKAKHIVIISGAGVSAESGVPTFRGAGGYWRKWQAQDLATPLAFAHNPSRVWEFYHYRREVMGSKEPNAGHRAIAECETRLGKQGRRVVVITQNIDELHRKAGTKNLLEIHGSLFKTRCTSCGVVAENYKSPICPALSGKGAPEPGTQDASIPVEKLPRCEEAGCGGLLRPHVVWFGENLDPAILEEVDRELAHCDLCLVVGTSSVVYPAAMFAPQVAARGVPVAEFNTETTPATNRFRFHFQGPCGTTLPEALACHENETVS

IC50, > 100 µM:
O=C(O)CCCc1ccccc1, N#C/C(=C\c1ccc(-c2cc(Cl)ccc2Cl)o1)C(=O)Nc1cccc2ncccc12, CC(NC(=O)c1ccccc1/N=C/c1c(O)ccc2ccccc12)c1ccccc1 (centres undefined) [SIRTINOL], O=C(CCCCCCC(=O)Nc1ccccc1)NO [VORINOSTAT]
